# Experimental data: PubChem BioAssay
# The source made the active and inactive calls.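 The calls were made as follows, unless noted: active = GFP response above 150% of the DMSO level; inconclusive = fewer than 70 events counted for a yeast strain; inactive = the rest.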
# Experiments:
# [1] = RPL19A-GFP modulators, yeast TOR pathway, confirmation, cell-based, S. cerevisiae, flow cytometry, cherry picks, mother/daughter gates (AID 2270;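 active = GFP response below 50% of the DMSO control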); conditions: S. cerevisiae RPL19A-GFP strain, 3 h, at 10 µM, stronger effect = lower value, 100 = same GFP as DMSO wells
# [2] = LAP4-GFP expression modulators in yeast, confirmation, cell-based, cherry picks, flow cytometry, mother/daughter gates (AID 2271;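 active = GFP response above 150% of the DMSO control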;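 also: ratio of sample to DMSO plate mean so 100% equals DMSO level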); conditions: S. cerevisiae LAP4-GFP strain, 3 h, at 10 µM, stronger effect = higher value, 100 means same as DMSO control
# Summary of the method: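 System: Alexa 633-stained baker's yeast GFP-fusion strain; quantity: 0.2 OD600 cells; timing: compound exposure 3 h at 30 °C, end-over-end rotation; detection: HT flow cytometry, GFP fluorescence channel; measure: per-gate (all, mother, daughter) GFP response vs DMSO; control set: DMSO-only negative wells, rapamycin 400 ng/mL positive wells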
# [3] = modulators of MEP2-GFP levels in yeast, confirmation, S. cerevisiae, flow cytometry GFP, cherry picks (AID 2272;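 active = GFP response above 150% of the DMSO control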;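 also: ratio of well signal to plate DMSO mean so 100% equals DMSO level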); conditions: S. cerevisiae MEP2-GFP strain, 3 h, at 10 µM, stronger effect = higher value
# [4] = AGP1-GFP expression modulators, hit retest, confirmation, cell-based, flow cytometry, S. cerevisiae, cherry picks (AID 2273);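 also: median GFP channel fluorescence over the whole cell population gate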; conditions: S. cerevisiae AGP1-GFP strain, 3 h, at 10 µM
# [5] = modulators of CIT2-GFP expression in yeast, confirmation, S. cerevisiae, GFP fusion, cherry picks, mother/daughter gates (AID 2274); conditions: S. cerevisiae CIT2-GFP strain, flow cytometry, 3 h, at 10 µM, stronger effect = higher value
# [6] = measured here: daughter cell gate
# [7] = measured here: mother cell gate
# [8] = measured here: daughter cell gate response
# [9] = measured here: mother cell gate response
Compound,GFP response vs DMSO [1],"GFP response vs DMSO [1, 6]","GFP response vs DMSO [1, 7]",GFP response relative to DMSO [2],"GFP response relative to DMSO [2, 8]","GFP response relative to DMSO [2, 9]",GFP response vs DMSO [3],"GFP response, % of DMSO [4]","GFP response, % of DMSO [5]","GFP response, % of DMSO [5, 6]","GFP response, % of DMSO [5, 7]"
Cc1ccsc1/C=N/Nc1ncc(Cl)cc1Cl,97% (inactive),94.2%,85.8%,177% (active),107%,189%,109% (inactive),83.7% (inactive),100% (inactive),101%,84.6%
Cc1cccc(OCCN2CSC(=S)N(C)C2)c1,95.6% (inactive),94.4%,92.7%,174% (active),161%,167%,168% (inactive),118% (inactive),131% (inactive),130%,122%
COc1ccc(NC(=S)N2CCC(c3ccccc3)C2)cc1 (centres undefined),103% (inactive),98.8%,98%,97% (inactive),95.9%,97.3%,101% (inactive),98.6% (inactive),97.3% (inactive),93.8%,94.4%
NS(=O)(=O)c1ccc(Sc2ccccn2)c([N+](=O)[O-])c1,97.4% (inactive),98.6%,98.5%,97.9% (inactive),99.2%,98.3%,100% (inactive),101% (inactive),98.3% (inactive),101%,98.5%
O=C(OCn1ncc(Br)c(Br)c1=O)c1ccccc1Cl,94.1% (inactive),96.2%,90.1%,172% (active),150%,167%,112% (inactive),105% (inactive),95% (inactive),104%,86.3%
COc1ccc(CCNC2=C(Cl)C(=O)N(CCc3ccccc3)C2=O)cc1OC,101% (inactive),102%,102%,103% (inactive),105%,103%,102% (inactive),97.4% (inactive),107% (inactive),99.7%,103%
Cc1ccc(NCN2C(=O)C3C4C=CC(C4)C3C2=O)cc1 (centres undefined),96.4% (inactive),97%,98.1%,95.3% (inactive),93.6%,96.5%,97.5% (inactive),98.4% (inactive),102% (inactive),102%,100%
CCN(C(=O)c1ccccc1Cl)c1ccccc1,98.5% (inactive),99%,98%,107% (inactive),104%,110%,99.3% (inactive),98.8% (inactive),100% (inactive),101%,100%
COc1ccc(-c2ccc(CCC(=O)O)o2)cc1,97% (inactive),95.1%,96.1%,126% (inactive),122%,126%,102% (inactive),86.3% (inactive),101% (inactive),97.2%,101%
O=C(Nc1nc(-c2ccccc2)cs1)c1cccs1,99.7% (inactive),94.2%,101%,101% (inactive),100%,106%,93.5% (inactive),86.9% (inactive),97.8% (inactive),94.8%,98.7%
CCOc1ccc(Nc2nc(N(C)c3ccccc3)nc(N)c2[N+](=O)[O-])cc1,92.1% (inactive),94.7%,91.7%,96.5% (inactive),95%,95.6%,106% (inactive),113% (inactive),104% (inactive),104%,106%
COc1ccc(/C(C)=N/NC(=O)c2ccc(N(C)C)cc2)cc1,103% (inactive),102%,103%,95% (inactive),94.1%,97.2%,104% (inactive),101% (inactive),104% (inactive),103%,104%
CCOC(=O)CSC1=NC(=O)/C(=C\c2ccc(Cl)cc2)S1,96.5% (inactive),87.9%,94.6%,197% (active),150%,186%,103% (inactive),116% (inactive),88.9% (inactive),81.6%,88.2%
Cc1cccc2c1NC(=O)/C2=C\C(=O)c1cccs1,97.2% (inactive),91.1%,89.1%,164% (active),148%,160%,104% (inactive),107% (inactive),92.6% (inactive),99.7%,83.7%
CC(C(=O)O)n1nc(-c2ccccc2)c2ccccc21 (centres undefined),97.8% (inactive),99.6%,95.3%,99.5% (inactive),101%,97.3%,99% (inactive),102% (inactive),102% (inactive),101%,101%
Cc1ccc(C)c(Cn2ncc3ccccc32)c1,95.8% (inactive),98.1%,95.4%,100% (inactive),97.5%,104%,106% (inactive),90.7% (inactive),94.4% (inactive),95.8%,92.6%
C/C(=N\NC(=O)c1c(Br)c(C)nn1C)c1cccc(NC(=O)C2CCC2)c1,100% (inactive),101%,102%,101% (inactive),97.9%,101%,102% (inactive),106% (inactive),99.3% (inactive),98.3%,99.1%

Compound,GFP response vs DMSO [1],"GFP response vs DMSO [1, 6]","GFP response vs DMSO [1, 7]",GFP response relative to DMSO [2],"GFP response relative to DMSO [2, 8]","GFP response relative to DMSO [2, 9]",GFP response vs DMSO [3],"GFP response, % of DMSO [4]","GFP response, % of DMSO [5]","GFP response, % of DMSO [5, 6]","GFP response, % of DMSO [5, 7]"
COc1ccc(C(=O)Nc2cccc(C)c2)cc1,98.2% (inactive),99.3%,96.9%,109% (inactive),108%,107%,108% (inactive),101% (inactive),111% (inactive),108%,108%
O=C1ON=C(c2ccccc2)/C1=C\c1ccco1,101% (inactive),90.8%,87%,168% (active),143%,165%,124% (inactive),93.2% (inactive),82.2% (inactive),89.9%,70.8%
Cc1ccc(Sc2ncnc3onc(C)c23)cc1,95.4% (inactive),95.7%,95.5%,117% (inactive),117%,117%,96.8% (inactive),99% (inactive),105% (inactive),105%,102%
N#C/C(=C\c1c(N2CCCCCC2)nc2ccccn2c1=O)C(=O)NCc1ccco1,96% (inactive),97.9%,96.2%,92.8% (inactive),96%,92.9%,98.3% (inactive),95.6% (inactive),96.9% (inactive),99.1%,96.1%
COC(=O)Cn1c(C)c(/C=C/c2cc[n+](C)cc2)c2ccccc21,100% (inactive),99.6%,101%,119% (inactive),121%,117%,129% (inactive),99.7% (inactive),117% (inactive),121%,113%
c1ccc(-c2cccc(-c3ccccn3)n2)nc1,92.9% (inactive),82.8%,96.9%,258% (active),210%,268%,106% (inactive),89% (inactive),97.8% (inactive),87.2%,100%
CSC(SC)=C(C#N)C(=O)c1ccccc1,102% (inactive),98.6%,99.8%,128% (inactive),117%,129%,103% (inactive),96.3% (inactive),93% (inactive),92%,93.2%
CCCc1nnc(NC(=O)c2nc(S(=O)(=O)Cc3ccc(C)cc3)ncc2Cl)s1,98.9% (inactive),97.6%,94%,106% (inactive),102%,104%,103% (inactive),103% (inactive),112% (inactive),106%,108%
COc1ccc2ccccc2c1/C=N/Nc1cccc(C(=O)O)c1,99.4% (inactive),98.6%,100%,98.2% (inactive),99.1%,98.4%,105% (inactive),102% (inactive),103% (inactive),101%,102%
Cn1ncc(N2CCN(S(=O)(=O)c3ccc(Br)cc3)CC2)c(Cl)c1=O,98.2% (inactive),97.9%,98.7%,96.7% (inactive),96%,95.1%,107% (inactive),99.3% (inactive),98.3% (inactive),101%,97.3%
Cc1nc(SC2CC(=O)N(c3ccccc3)C2=O)nc2c1CCCC2 (centres undefined),95.4% (inactive),95.9%,95.8%,97.9% (inactive),97.6%,97.2%,96.2% (inactive),93.1% (inactive),101% (inactive),101%,99.7%
COc1ccc(N/N=C(\C#N)C(N)=O)cc1,83.7% (inactive),64.6%,83.7%,166% (active),136%,185%,141% (inactive),125% (inactive),136% (inactive),114%,135%
O=C1C=CC(=O)N1c1ccc(O)cc1,96.6% (inactive),96.9%,85.9%,196% (active),192%,192%,100% (inactive),90% (inactive),96.9% (inactive),116%,84.3%
O=C(OCC(=O)N1CCN(C(=O)c2ccco2)CC1)c1cc(-c2ccc(Cl)c(Cl)c2Cl)nc2ccccc12,90.1% (inactive),89.1%,89%,97.9% (inactive),99.2%,104%,117% (inactive),116% (inactive),115% (inactive),105%,107%
CN1CCN(C(=O)CC2C(=O)NCCN2Cc2ccc(-c3ccccc3)cc2)CC1 (centres undefined),96.2% (inactive),96.2%,98.5%,100% (inactive),102%,99.5%,97.5% (inactive),99.7% (inactive),97.8% (inactive),100%,99.1%
COc1cc(NC(=O)c2ccc(Br)cc2)ccc1NC(=O)c1cc2ccccc2o1,99.9% (inactive),99%,100%,96.2% (inactive),98.7%,98.3%,100% (inactive),95.7% (inactive),96.5% (inactive),96.5%,97.7%
Cc1cc(Cl)ccc1N1C(=O)CC(SCCC(=O)O)C1=O (centres undefined),96.4% (inactive),97.6%,95.3%,103% (inactive),102%,105%,102% (inactive),97.8% (inactive),103% (inactive),103%,101%
